Drawing on BindingDB's records for doi:10.1021/jm950682e (Institute De Recherches Servier, 1996), this text covers Kd for five compounds.

Numbered stars: 1 amine (or outer) side, 2 acyl side, 3 side chain; on linkers, the order of the positions; unused ones are H or OH. Square brackets hold non-standard residues; d marks the D form. Peptide text beside a SMILES is read from it. * marks the point of attachment. Pentanoyl(5-guanidino) = NC(N)=NCCCCC(=O)*; NH(CH2)9CO = O=C(CCCCCCCCCN[*:1])[*:2]; Oic = O=C(O)[CH]1C[CH]2CCCC[CH]2N1; Tic = O=C(O)[CH]1Cc2ccccc2CN1; 2Thi = N[CH](Cc1cccs1)C(=O)O; X2 = N=C(N)NCCCCCC(=O)*; GABA = NCCCC(=O)O

This assay deals with T1, B2 bradykinin receptor (Oryctolagus cuniculus, UniProt Q28642).
T1 sequence (Q28642 whole entry): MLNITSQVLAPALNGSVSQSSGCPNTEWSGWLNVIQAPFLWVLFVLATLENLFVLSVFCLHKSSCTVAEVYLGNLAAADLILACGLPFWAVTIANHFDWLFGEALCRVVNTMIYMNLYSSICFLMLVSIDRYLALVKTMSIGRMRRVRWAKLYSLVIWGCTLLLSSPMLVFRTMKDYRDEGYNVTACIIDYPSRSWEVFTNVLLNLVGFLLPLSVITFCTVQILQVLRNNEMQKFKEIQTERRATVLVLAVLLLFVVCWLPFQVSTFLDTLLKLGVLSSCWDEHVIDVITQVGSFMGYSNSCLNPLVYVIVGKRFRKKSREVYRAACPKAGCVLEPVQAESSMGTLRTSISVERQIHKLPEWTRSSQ
The experiment in a line: In vitro antagonistic activity against kinin-induced rabbit jugular vein contraction. The method, boiled down: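 Rabbit jugular vein rings (B2 tissue), reference KCl 60 mM contraction then 45 min rest; antagonist, usually 10-7, 10^-6 and 10^-5 M, incubated 45 min before cumulative bradykinin; one curve per ring; pA2 by Tallarida's method with Schild slope constrained to unity, or pKB from EC50 ratio when activity appeared only at 10^-5 M.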
One may read the Kd as the equilibrium constant for the complex coming apart. Lower therefore signals tighter binding. Regarding `N=C(N)NCCCCCC(=O)NC(Cc1cccs1)C(=O)N1Cc2ccccc2CC1C(=O)N1C(C(=O)NC(CCCNC(=N)N)C(=O)O)CC2CCCCC21` (stereo not given) (X2-[2Thi][Tic][Oic]R-OH; configuration not given here), the affinity, expressed as Kd, was 3.39 µM.
Regarding `N=C(N)NCCCCC(=O)NC(Cc1cccs1)C(=O)N1Cc2ccccc2CC1C(=O)N1C(C(=O)NC(CCCNC(=N)N)C(=O)O)CC2CCCCC21` (stereo not given) ({Pentanoyl(5-guanidino)}-[2Thi][Tic][Oic]R-OH; configuration not given here), the Kd worked out at 3.02 µM.
The compound `N=C(N)NCCCC(NC(=O)C1CC2CCCCC2N1C(=O)C1Cc2ccccc2CN1C(=O)C(Cc1cccs1)NC(=O)CCCCCCCCCN)C(=O)O` (stereo not given) ({NH(CH2)9CO}-[2Thi][Tic][Oic]R-OH; configuration not given here) had a Kd of 0.468 µM.
With `N=C(N)NCCCC(NC(=O)C1CC2CCCCC2N1C(=O)C1Cc2ccccc2CN1C(=O)C(Cc1cccs1)NC(=O)CCCN)C(=O)O` (stereo not given) (H-[GABA][2Thi][Tic][Oic]R-OH; configuration not given here), the affinity, expressed as Kd, was 0.251 µM.
With `N=C(N)NCCCC(NC(=O)C1CC2CCCCC2N1C(=O)C1Cc2ccccc2CN1C(=O)C(Cc1ccccc1)NC(=O)CCCN)C(=O)O` (stereo not given) (H-[GABA]F[Tic][Oic]R-OH; configuration not given here), the Kd stood at 0.363 µM.
